Assay outcomes: PubChem, several laboratories
Calb biofilm kill – clotrimazole potentiators killing C. albicans biofilm, primary screen, 4-compound mixtures; 0.02% of 120,000 active; C. albicans biofilm persisters + clotrimazole, fluorescence viability; primary screen in compound mixtures of four per well; inhibition, % at 7.6 µM;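 active means inhibition above 30.3% in the primary screen of four-compound pools, then above 30% when the compound was retested; inconclusive means passed the primary limit but could not be retested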;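 further: compounds exposed to preformed 24 h biofilms for 48 h; 0% = untreated biofilm control and 100% = clotrimazole plus chlorhexidine kill blank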
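Test system: C. albicans biofilms. Buffer or medium: RPMI/MOPS medium, pH 7.0. Timing: 48 h compound exposure at 37 °C. Technique: Alamar Blue fluorescence. Evaluation: percent inhibition of biofilm viability.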
ROMK mod – ROMK potassium channel modulators, primary screen, cell-based, thallium flux, MLSMR library. ATP-sensitive inward rectifier potassium channel 1 (Homo sapiens), P48048. Tet-inducible ROMK, thallium flux fluorescence; actives lie on both sides. B-score at 10 µM. 2% of 130,000 active. AID 1918, 2009;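 active means signal ratio slope over the read window, or its plate-corrected B-score, at least 3 SD from the plate mean, either direction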;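 further: B-score of the F/F0 ratio slope over 7 to 12 s after thallium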
Target sequence (P48048 whole entry, looked up): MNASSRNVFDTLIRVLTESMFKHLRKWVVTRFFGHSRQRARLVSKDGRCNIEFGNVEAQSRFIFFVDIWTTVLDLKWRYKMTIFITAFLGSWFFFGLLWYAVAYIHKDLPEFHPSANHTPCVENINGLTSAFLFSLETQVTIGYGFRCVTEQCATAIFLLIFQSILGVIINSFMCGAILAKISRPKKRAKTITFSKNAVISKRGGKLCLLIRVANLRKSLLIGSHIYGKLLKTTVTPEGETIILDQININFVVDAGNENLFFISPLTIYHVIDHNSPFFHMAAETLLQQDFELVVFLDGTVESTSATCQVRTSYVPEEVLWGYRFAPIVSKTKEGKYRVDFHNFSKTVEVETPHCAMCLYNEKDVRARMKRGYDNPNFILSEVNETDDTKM
Pf gamet viab – late stage P. falciparum gametocyte viability inhibitors, primary screen, ATP luminescence, HTS. P. falciparum stage V gametocytes, 24 h. AID 743093, 2013. 0.065% of 150,000 active. inhibition, % at 10.9 µM;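 active means inhibition above the mean plus 3 SD of compounds within the control limits, set per campaign, cut at about 38% in these data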;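 further: 0% = DMSO wells and 100% = medium only without gametocytes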
ROMK retest – ROMK channel modulator hit retest, confirmation, cell-based, thallium flux, duplicate, resupplied hits; shares compounds with ROMK mod; AID 1917, 2009; fluorescence ratio; stronger effect = lower value; 54% of 3,000 active; normalized thallium flux (F/F0 slope) at 10 µM;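 active means Flux at 10 µM at least 3 SD below or above vehicle control mean in one or both replicates; inconclusive means no clear call, values can overlap the other calls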
The depositor's hits bear a star. The full list was thinned out, with hits kept by preference.

Screening O=C(NCC1CCCN(Cc2cccc(OCCO)c2)C1)c1ccc(F)cc1 (centres undefined) returned Calb biofilm kill 18, ROMK mod -0.034 and Pf gamet viab -1.
For O=C(/C=C/c1ccco1)NCC1COc2ccccc2O1 (centres undefined) the results were Calb biofilm kill -1, ROMK mod -0.98 and Pf gamet viab -8.
Cc1nnc2n(-c3ccccc3)c(=O)c3c4c(sc3n12)COC(C(C)C)C4 (centres undefined) was read as ROMK mod 0.029.
For Cc1ccc(CN2CCC(c3nc4ccc(Cl)cc4[nH]3)CC2)cc1 the results were ROMK retest inconclusive.
For Cc1cccc(OCc2nnc(SCC(=O)N3CCN(c4ccccc4)CC3)o2)c1C the results were Calb biofilm kill 14.
Screening O=C1[C@H](Cc2ccccc2)NCC=CC[C@H](c2ccc(Cl)cc2)N1Cc1ccccc1 returned Pf gamet viab -6.
`CC(C)CCN(C)C1CCN(S(=O)(=O)c2cccc(C(F)(F)F)c2)CC1` gave ROMK mod -2.9* and ROMK retest 0.072.
Screening COC(Cn1c2c(c3cc(C)ccc31)CCCC2NCc1ccccc1)OC (centres undefined) returned Calb biofilm kill 16, ROMK mod -3.9*, Pf gamet viab -3 and ROMK retest 0.066*.
Screening Clc1cc(Sc2ccc(Br)cc2)nnc1-c1ccccc1 returned Pf gamet viab -16.
`Cc1cccc(OCCSc2nc3c([nH]2)c(=N)ncn3Cc2ccccc2)c1` gave Calb biofilm kill 11.
`CCOc1ccc2[nH]c(C)c(CN3CCCCCC3)c(=O)c2c1` gave Pf gamet viab 0.
Screening O=C(O)/C(=C\c1ccc2ccccc2c1)c1cccc2ccccc12 returned Pf gamet viab 15.
For CC(C)c1ccc(NC(=O)C(c2ccccc2)N(C)C(=O)CCc2c[nH]c3ccccc23)cc1 (centres undefined) the results were Pf gamet viab -23.
CCOC(=O)c1c(NC(=O)c2ccco2)sc2c1CCCCC2 was read as ROMK mod 0.031.
Cc1ccc(Cn2c(=O)n(CCC(=O)NCc3ccc4c(c3)OCO4)c(=O)c3ccccc32)cc1 was read as Pf gamet viab 14.
For Fc1ccccc1Sc1ccccc1CNC1=NCCN1 the results were Calb biofilm kill 8, ROMK mod -0.79 and Pf gamet viab -19.
For Cc1cccc([C@@H]2[C@@H]3C(=O)N(Cc4ccccc4)C(=O)[C@@H]3[C@]3(Cc4ccccc4)C(=O)N(c4ccc(C(F)(F)F)cc4)C(=O)N23)c1 the results were Pf gamet viab 20.
Cc1cc(C)nc(/N=C2\NC(=O)CC(C(=O)O)N2c2ccc(Cl)cc2)n1 (centres undefined) was read as ROMK retest 0.082.
Screening N#C/C(=C\C1=C(N2CCOCC2)C(=C/c2cccc([N+](=O)[O-])c2)/CC1)C(=O)Nc1ccccc1F returned Calb biofilm kill 13, ROMK mod -3.4*, Pf gamet viab -22 and ROMK retest 0.061*.
`NCCc1c(-c2ccccc2)n(-c2ccccc2)c2ccccc12` gave Calb biofilm kill 13, ROMK mod -3.4* and ROMK retest 0.061*.
Cc1ccc(N=C2NC(=O)/C(=C/c3cn(C)c4ccccc34)S2)cc1C was read as Calb biofilm kill 6, ROMK mod -3.4*, Pf gamet viab -19 and ROMK retest inconclusive.
O=C(NCc1ccccc1)c1ccc(=O)[nH]n1 was read as ROMK mod 0.55, Pf gamet viab 10 and ROMK retest 0.077.
O=S(=O)(/N=C(/Sc1ccccc1)c1ccccc1)c1ccccc1 was read as ROMK mod -2.8*, Pf gamet viab -4 and ROMK retest 0.05*.
For CC1=CC(C)(C)N(C(=O)CNC2CCCCC2)c2cc(C)ccc21 the results were Calb biofilm kill 6, ROMK mod -7.1*, Pf gamet viab 5 and ROMK retest 0.051*.
For CCOC(=O)CNC(=O)C1c2ccccc2Oc2ccccc21 the results were Pf gamet viab 8.
`CCn1c(CSc2ncccn2)nnc1SCC(=O)N1CCCCC1` gave Calb biofilm kill -11, ROMK mod 0.6 and Pf gamet viab 8.
`Cc1ccc(C(C)C)c(OCc2nn(CC(=O)c3ccc(Cl)cc3)c3[n+]2CCCCC3)c1` gave Calb biofilm kill 10, ROMK mod -7.5*, Pf gamet viab 15 and ROMK retest 0.049*.
